Measurements: ChEMBL document CHEMBL4406880, “Design, synthesis, and bioactivity of dihydropyrimidine derivatives as kinesin spindle protein inhibitors” (Bioorg Med Chem, 2019)

Legend:
Format in all cases: functional
SW-620 = assay: Growth inhibition of human SW620 cells assessed as cell viability at 100 uM incubated for 48 hrs by sulforhodamine B assay; settings: SW-620, 48 h, read-out: Activity
OVCAR-4 [1] = assay: Growth inhibition of human OVCAR4 cells assessed as cell viability at 0.1 uM incubated for 48 hrs by sulforhodamine B assay; settings: OVCAR-4, 48 h, read-out: Activity
HOP-62 [2] = assay: Growth inhibition of human HOP62 cells assessed as cell viability at 0.001 uM incubated for 48 hrs by sulforhodamine B assay relative to control; settings: HOP-62, 48 h, read-out: Activity
HOP-62 [3] = assay: Growth inhibition of human HOP62 cells assessed as cell viability at 100 uM incubated for 48 hrs by sulforhodamine B assay; settings: HOP-62, 48 h, read-out: Activity
OVCAR-4 [4] = assay: Growth inhibition of human OVCAR4 cells incubated for 48 hrs by sulforhodamine B assay; settings: OVCAR-4, 48 h
Method in brief: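 NCI-60 five-dose SRB assay in RPMI 1640 with 5% FBS, 37 °C, 5% CO2. Compound given at five tenfold dilutions, 0.01–100 µM, for 48 h. Adherent cells fixed with TCA, suspension cells with 16% final TCA. Bound SRB read at 515 nm and growth calculated against time-zero and untreated controls. GI50 taken from dose–response curves as the concentration giving a 50% decrease in net cell growth.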

NCI/ADR-RES = assay: Growth inhibition of human NCI/ADR-RES cells assessed as cell viability at 100 uM incubated for 48 hrs by sulforhodamine B assay; settings: read-out: Activity
KM12 = assay: Growth inhibition of human KM12 cells assessed as cell viability at 1 uM incubated for 48 hrs by sulforhodamine B assay; settings: KM12, 48 h, read-out: Activity
MDA-MB-435 = assay: Growth inhibition of human MDA-MB-435 cells assessed as cell viability at 100 uM incubated for 48 hrs by sulforhodamine B assay; settings: MDA-MB-435, 48 h, read-out: Activity
Malme-3M [5] = assay: Growth inhibition of human MALME-3M cells assessed as cell viability at 100 uM incubated for 48 hrs by sulforhodamine B assay; settings: read-out: Activity
MOLT-4 = assay: Growth inhibition of human MOLT4 cells assessed as cell viability at 1 uM incubated for 48 hrs by sulforhodamine B assay; settings: MOLT-4, 48 h, read-out: Activity
BT-549 [6] = assay: Growth inhibition of human BT549 cells incubated for 48 hrs by sulforhodamine B assay; settings: BT-549, 48 h
Method in brief: (§1)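 NCI-60 five-dose mode: five tenfold dilutions (0.01, 0.1, 1, 10, 100 µM) are applied for 48 h to cells in RPMI 1640 with 5% FBS at 37 °C. Endpoint is TCA fixation with sulforhodamine B read at 515 nm. % growth comes from the 0 h and control absorbances. GI50 is the concentration giving a 50% reduction in net cell growth.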

A498 = assay: Growth inhibition of human A498 cells assessed as cell viability at 100 uM incubated for 48 hrs by sulforhodamine B assay; settings: A498, 48 h, read-out: Activity; method in brief: as §1
NCI-H226 [7] = assay: Growth inhibition of human NCI-H226 cells assessed as cell viability at 100 uM incubated for 48 hrs by sulforhodamine B assay; settings: NCI-H226, 48 h, read-out: Activity
DU-145 = assay: Growth inhibition of human DU145 cells assessed as cell viability at 0.001 uM incubated for 48 hrs by sulforhodamine B assay relative to control; settings: DU-145, 48 h, read-out: Activity
Malme-3M [8] = assay: Growth inhibition of human MALME-3M cells assessed as cell viability at 1 uM incubated for 48 hrs by sulforhodamine B assay; settings: read-out: Activity
NCI-H226 [9] = assay: Growth inhibition of human NCI-H226 cells assessed as cell viability at 1 uM incubated for 48 hrs by sulforhodamine B assay; settings: NCI-H226, 48 h, read-out: Activity
HL-60(TB) = assay: Growth inhibition of human HL-60(TB) cells incubated for 48 hrs by sulforhodamine B assay; settings: HL-60, 48 h
Method in brief: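 NCI-60 five-dose assay, SRB end-point, same culture conditions. Compound is tested at tenfold dilutions of 0.01, 0.1, 1, 10 and 100 µM for 48 h at 37 °C, with DMSO/PBS vehicle controls. Percentage growth at each concentration is taken against untreated cells and a time-zero plate. GI50 is 50% net growth decrease, TGI is total growth inhibition, and LC50 is 50% loss of initial cells.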

SK-MEL-5 = assay: Growth inhibition of human SK-MEL-5 cells incubated for 48 hrs by sulforhodamine B assay; settings: SK-MEL-5, 48 h
Method in brief: (§2)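 NCI-60 five-dose SRB assay. Cells were exposed for 48 h to tenfold dilutions of 0.01, 0.1, 1, 10 and 100 µM, in RPMI 1640 with 5% FBS. Plates fixed with TCA at the time of drug addition served as the time-zero reference. GI50 is the concentration giving a 50% reduction in net growth. TGI is total growth inhibition. LC50 is a net 50% loss of the initial cells.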

OVCAR-8 = assay: Growth inhibition of human OVCAR8 cells incubated for 48 hrs by sulforhodamine B assay; settings: OVCAR-8, 48 h; method in brief: as §2
BT-549 [10] = assay: Growth inhibition of human BT549 cells assessed as cell viability at 0.001 uM incubated for 48 hrs by sulforhodamine B assay relative to control; settings: BT-549, 48 h, read-out: Activity
HOP-62 [11] = assay: Growth inhibition of human HOP62 cells assessed as cell viability at 1 uM incubated for 48 hrs by sulforhodamine B assay; settings: HOP-62, 48 h, read-out: Activity
NCI-H522 = assay: Growth inhibition of human NCI-H522 cells assessed as cell viability at 0.001 uM incubated for 48 hrs by sulforhodamine B assay relative to control; settings: NCI-H522, 48 h, read-out: Activity
ACHN = assay: Growth inhibition of human ACHN cells incubated for 48 hrs by sulforhodamine B assay; method in brief: as §1
[12] = read-out: LC50 (the source's name)
[13] = read-out: pLC50 (the source's name) (converted)

Compound: CC1=C(C(=O)OCc2ccccc2)C(c2ccc3c(c2)OCO3)n2c(nc3ccccc32)N1 (racemic)
- viability at 100 µM (SW-620): 6%
- viability at 0.1 µM (OVCAR-4 [1]): 90%
- viability at 0.001 µM (HOP-62 [2]): 91%
- viability at 100 µM (HOP-62 [3]): 31%
- GI50 (OVCAR-4 [4]; read-out: GI50): 13.3 µM
- CC50 (OVCAR-4 [4]; [12]): > 100 µM
- TGI (OVCAR-4 [4]; read-out: TGI): > 100 µM
- GI50 (OVCAR-4 [4]; read-out: pGI50 (converted)): 13.2 µM
- CC50 (OVCAR-4 [4]; [13]): > 100 µM
- TGI (OVCAR-4 [4]; read-out: pTGI): > 100 µM
- viability at 100 µM (NCI/ADR-RES): 14%
- viability at 1 µM (KM12): 19%
- viability at 100 µM (MDA-MB-435): -7%
- viability at 100 µM (Malme-3M [5]): 20%
- viability at 1 µM (MOLT-4): 43%
- GI50 (BT-549 [6]; read-out: GI50): 0.92 µM
- CC50 (BT-549 [6]; [12]): > 100 µM
- TGI (BT-549 [6]; read-out: TGI): > 100 µM
- GI50 (BT-549 [6]; read-out: pGI50 (converted)): 0.912 µM
- CC50 (BT-549 [6]; [13]): > 100 µM
- TGI (BT-549 [6]; read-out: pTGI): > 100 µM
- viability at 100 µM (A498): 37%
- viability at 100 µM (NCI-H226 [7]): 64%
- viability at 0.001 µM (DU-145): 102%
- viability at 1 µM (Malme-3M [8]): 30%
- viability at 1 µM (NCI-H226 [9]): 66%
- GI50 (HL-60(TB); read-out: GI50): 0.34 µM
- CC50 (HL-60(TB); [12]): > 100 µM
- TGI (HL-60(TB); read-out: TGI): > 100 µM
- GI50 (HL-60(TB); read-out: pGI50 (converted)): 0.339 µM
- CC50 (HL-60(TB); [13]): > 100 µM
- TGI (HL-60(TB); read-out: pTGI): > 100 µM
- GI50 (SK-MEL-5; read-out: GI50): 0.54 µM
- CC50 (SK-MEL-5; [12]): > 100 µM
- TGI (SK-MEL-5; read-out: TGI): > 100 µM
- GI50 (SK-MEL-5; read-out: pGI50 (converted)): 0.537 µM
- CC50 (SK-MEL-5; [13]): > 100 µM
- TGI (SK-MEL-5; read-out: pTGI): > 100 µM
- GI50 (OVCAR-8; read-out: GI50): 0.63 µM
- CC50 (OVCAR-8; [12]): > 100 µM
- TGI (OVCAR-8; read-out: TGI): > 100 µM
- GI50 (OVCAR-8; read-out: pGI50 (converted)): 0.631 µM
- CC50 (OVCAR-8; [13]): > 100 µM
- TGI (OVCAR-8; read-out: pTGI): > 100 µM
- viability at 0.001 µM (BT-549 [10]): 95%
- viability at 1 µM (HOP-62 [11]): 44%
- viability at 0.001 µM (NCI-H522): 78%
- GI50 (ACHN; read-out: GI50): 0.69 µM
- CC50 (ACHN; [12]): > 100 µM
- TGI (ACHN; read-out: TGI): > 100 µM
- GI50 (ACHN; read-out: pGI50 (converted)): 0.692 µM
- CC50 (ACHN; [13]): > 100 µM
- TGI (ACHN; read-out: pTGI): > 100 µM
